# What was measured:
# [1] = Number of animals showing dyskinesias was determined in haloperidol sensitized 12 cebus monkeys after (po) administration of 80 mg/kg; format: functional
# Method in brief: (§1)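 Adult female and male Cebus monkeys sensitized with oral haloperidol 1 mg/kg once per week until dyskinetic reactions occurred. Test drug given orally (2 mL/kg) in 0.5% w/w hydroxypropylmethylcellulose with 0.1% w/w Tween 80 in distilled water, at least 2 weeks between treatments. Two observers watched continuously for 6-7 h, recording reaction type and severity every 30 min. Score is monkeys with dyskinesias/monkeys tested.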
# [2] = Number of animals showing dyskinesias was determined in haloperidol sensitized 2 cebus monkeys after (po) administration of 20 mg/kg; format: functional; method in brief: as §1
# [3] = Number of animals showing dyskinesias was determined in haloperidol sensitized 4 cebus monkeys after (po) administration of 40 mg/kg; format: functional; method in brief: as §1
# [4] = target: D(2) dopamine receptor (Rattus norvegicus) (UniProt P61169); assay: Binding affinity at dopamine receptor D2 from rat by spiropiperidone displacement.
# D(2) dopamine receptor (Rattus norvegicus), sequence (P61169 whole entry): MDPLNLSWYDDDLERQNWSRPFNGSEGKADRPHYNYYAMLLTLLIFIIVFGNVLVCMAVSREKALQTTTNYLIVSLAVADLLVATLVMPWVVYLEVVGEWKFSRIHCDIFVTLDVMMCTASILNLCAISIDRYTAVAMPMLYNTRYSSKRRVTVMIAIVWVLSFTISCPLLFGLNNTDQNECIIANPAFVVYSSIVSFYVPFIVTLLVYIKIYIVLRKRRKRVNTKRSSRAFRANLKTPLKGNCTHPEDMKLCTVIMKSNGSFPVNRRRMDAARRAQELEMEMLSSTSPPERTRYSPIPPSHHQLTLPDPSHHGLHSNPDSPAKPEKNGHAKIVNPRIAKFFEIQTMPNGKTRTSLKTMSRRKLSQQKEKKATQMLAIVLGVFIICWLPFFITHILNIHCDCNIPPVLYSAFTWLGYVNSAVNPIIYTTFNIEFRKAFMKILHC
# Method in brief: (§2)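 D2 receptor binding was read as % displacement of spiropiperidone, with test compound at 1000 nM unless stated otherwise. IC50 values used at least five concentrations per compound in triplicate. Each value is the mean of two replicate experiments differing by 5% or less.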
# [5] = test system: Mus musculus; assay: Antagonism of apomorphine induced climbing was determined in female swiss -Wbster mice after (ip) administration of 10 mg/kg; format: functional
# Method in brief: (§3)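 Female Swiss-Webster mice (about 20 g) were fasted about 24 h, then given test compound or vehicle ip or po (N = 20 per group). Vehicle was 0.5% w/w hydroxypropylmethylcellulose with 0.1% w/w Tween 80 in water. After 30 min, mice received apomorphine HCl 1.25 mg/kg sc. At 13 min, each mouse was watched for 1 min; score was mean of highest and lowest rung of 27. Groups were compared with vehicle by Student's t-test.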
# [6] = test system: Mus musculus; assay: Antagonism of apomorphine induced climbing was determined in female swiss -Wbster mice after (ip) administration of 20 mg/kg; format: functional; method in brief: as §3
# [7] = test system: Mus musculus; assay: Antagonism of apomorphine induced climbing was determined in female swiss -Wbster mice after (ip) administration of 40 mg/kg; format: functional; method in brief: as §3
# [8] = test system: Mus musculus; assay: Antagonism of apomorphine induced climbing was determined in female swiss -Wbster mice after (ip) administration of 80 mg/kg; format: functional; method in brief: as §3
# [9] = test system: Mus musculus; assay: Antagonism of apomorphine induced climbing was determined in female swiss -Wbster mice after (po) administration of 20 mg/kg; format: functional; method in brief: as §3
# [10] = test system: Mus musculus; assay: Antagonism of apomorphine induced climbing was determined in female swiss -Wbster mice after (po) administration of 40 mg/kg; format: functional; method in brief: as §3
# [11] = test system: Mus musculus; assay: Antagonism of apomorphine induced climbing was determined in female swiss -Wbster mice after (po) administration of 80 mg/kg; format: functional; method in brief: as §3
# [12] = test system: Mus musculus; assay: Antagonism of apomorphine induced swimming was determined in female swiss -Wbster mice after (po) administration of 20 mg/kg; format: functional
# [13] = test system: Mus musculus; assay: Antagonism of apomorphine induced swimming was determined in female swiss -Wbster mice after (po) administration of 40 mg/kg; format: functional
# [14] = test system: Mus musculus; assay: Antagonism of apomorphine induced swimming was determined in female swiss -Wbster mice after (po) administration of 80 mg/kg; format: functional
# [15] = Number of animals showing dyskinesias was determined in haloperidol sensitized cebus monkey after (po) administration of 40 mg/kg; format: functional; method in brief: as §1
# [16] = test system: Mus musculus; assay: Antagonism of apomorphine induced climbing was determined in female swiss -Webster mice after (ip) administration of 10 mg/kg; format: functional; method in brief: as §3
# [17] = test system: Mus musculus; assay: Antagonism of apomorphine induced climbing was determined in female swiss -Webster mice after (ip) administration of 2.5 mg/kg; format: functional; method in brief: as §3
# [18] = test system: Mus musculus; assay: Antagonism of apomorphine induced climbing was determined in female swiss -Webster mice after (ip) administration of 20 mg/kg; format: functional; method in brief: as §3
# [19] = test system: Mus musculus; assay: Antagonism of apomorphine induced climbing was determined in female swiss -Webster mice after (ip) administration of 40 mg/kg; format: functional; method in brief: as §3
# [20] = test system: Mus musculus; assay: Antagonism of apomorphine induced climbing was determined in female swiss -Webster mice after (ip) administration of 5 mg/kg; format: functional; method in brief: as §3
# [21] = test system: Mus musculus; assay: Antagonism of apomorphine induced swimming was determined in female swiss -Webster mice after (ip) administration of 10 mg/kg; format: functional
# [22] = test system: Mus musculus; assay: Antagonism of apomorphine induced swimming was determined in female swiss -Webster mice after (ip) administration of 2.5 mg/kg; format: functional
# [23] = test system: Mus musculus; assay: Antagonism of apomorphine induced swimming was determined in female swiss -Webster mice after (ip) administration of 20 mg/kg; format: functional
# [24] = test system: Mus musculus; assay: Antagonism of apomorphine induced swimming was determined in female swiss -Webster mice after (ip) administration of 40 mg/kg; format: functional
# [25] = test system: Mus musculus; assay: Antagonism of apomorphine induced swimming was determined in female swiss -Webster mice after (ip) administration of 5 mg/kg; format: functional
# [26] = test system: Mus musculus; assay: Antagonism of apomorphine induced swimming was determined in female swiss -Wbster mice after (ip) administration of 80 mg/kg; format: functional
# [27] = target: D(2) dopamine receptor (Rattus norvegicus, UniProt P61169); assay: Inhibition of spiropiperidone binding at dopamine receptor D2 of rat.
# D(2) dopamine receptor, sequence (P61169 whole entry): as above
# [28] = test system: Mus musculus; assay: Antagonism of apomorphine induced climbing was determined in female swiss -Webster mice after (ip) administration of 80 mg/kg; format: functional; method in brief: as §3
# [29] = test system: Mus musculus; assay: Antagonism of apomorphine induced swimming was determined in female swiss -Webster mice after (ip) administration of 80 mg/kg; format: functional
# [30] = target: D(2) dopamine receptor (Rattus norvegicus) (UniProt P61169); assay: Inhibitory activity for the displacement of spiropiperidone (1000 nM) from dopamine D2 receptor of rat; method in brief: as §2
# [31] = Number of animals showing dyskinesias was determined in haloperidol sensitized 2 cebus monkeys after (po) administration of 40 mg/kg; format: functional; method in brief: as §1
# [32] = Number of animals showing dyskinesias was determined in haloperidol sensitized 13 cebus monkeys after (po) administration of 10 mg/kg; format: functional
# Method in brief: (§4)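 Adult male and female Cebus monkeys sensitized with haloperidol 1 mg/kg po weekly until dyskinetic reactions appeared. Drug given orally (2 mL/kg) in 0.5% w/w hydroxypropylmethylcellulose with 0.1% w/w Tween 80, at least 2 weeks between treatments. Two observers watched continuously for 6–7 h, logging reaction type and severity every 30 min. Score is the number of monkeys with dyskinesias over the number tested.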
# [33] = Number of animals showing dyskinesias was determined in haloperidol sensitized 13 cebus monkeys after (po) administration of 20 mg/kg; format: functional; method in brief: as §4
# [34] = test system: Mus musculus; assay: Antagonism of apomorphine induced swimming was determined in female swiss -Wbster mice after (po) administration of 10 mg/kg; format: functional
compound,measurement,setting,value
OCCOCCN1CCN(C2=Nc3cc(Cl)ccc3Sc3ccccc32)CC1,No of monkeys,[1],0
same,No of monkeys,[2],0
same,No of monkeys,[3],0
same,% displacement of spiropiperidone,[4],58%
same,Activity,[5],20
same,Activity,[6],12
same,Activity,[7],8
same,Activity,[8],0
same,Activity,[9],25
same,Activity,[10],24
same,Activity,[11],16
same,Activity,[12],1
same,Activity,[13],1
same,Activity,[14],1
c1ccc2c(c1)N=C(N1CCN(CC3COCCO3)CC1)c1ccccc1S2 (stereo not drawn),No of monkeys,[15],2
same,% displacement of spiropiperidone,[4],50%
same,Activity,[16],1
same,Activity,[17],14
same,Activity,[18],0
same,Activity,[19],2
same,Activity,[20],6
same,Activity,[21],20
same,Activity,[22],8
same,Activity,[23],20
same,Activity,[24],30
same,Activity,[25],13
OCCOCCN1CCN(C2=Nc3cc(O)ccc3Sc3ccccc32)CC1,% displacement of spiropiperidone,[4],24%
same,Activity,[8],24
same,Activity,[26],0
OCCOCCOCCN1CCN(C2=Nc3ccccc3Sc3ccccc32)CC1,IC50,[27],1.39 µM
same,Activity,[18],20
same,Activity,[19],14
same,Activity,[28],<3
same,Activity,[23],2
same,Activity,[24],<3
same,Activity,[29],<12
COCC(CO)N1CCN(C2=Nc3ccccc3Sc3ccccc32)CC1 (stereo not drawn),IC50,[27],1.64 µM
same,Activity,[28],21
same,Activity,[29],0
COCC(COC)N1CCN(C2=Nc3ccccc3Sc3ccccc32)CC1,inhibition,[30],4%
same,Activity,[28],19
same,Activity,[29],0
[O-][S+]1c2ccccc2N=C(N2CCN(CCOCCO)CC2)c2ccccc21 (stereo not drawn) [SULFOXIDE METABOLITE],Activity,[28],23
same,Activity,[29],0
CN1CCN(C2=Nc3cc(Cl)ccc3Sc3ccccc32)CC1 [ISOCLOTHIAPINE],% displacement of spiropiperidone,[4],46%
same,Activity,[28],18
c1ccc2c(c1)N=C(N1CCN(CC3CCCO3)CC1)c1ccccc1S2 (stereo not drawn),No of monkeys,[31],2
same,IC50,[27],0.417 µM
same,Activity,[16],9
same,Activity,[18],2
same,Activity,[19],7
same,Activity,[20],21
same,Activity,[28],1
same,Activity,[21],7
same,Activity,[23],16
same,Activity,[24],26
same,Activity,[25],1
same,Activity,[29],37
O=S1(=O)c2ccccc2N=C(N2CCN(CCOCCO)CC2)c2ccccc21,Activity,[28],23
same,Activity,[29],0
OCCOCCN1CCN(C2=Nc3ccccc3Sc3ccccc32)CC1 [QUETIAPINE],No of monkeys,[32],1
same,No of monkeys,[33],2
same,No of monkeys,[3],0
same,Activity,[6],15
same,Activity,[7],2
same,Activity,[8],0
same,Activity,[9],18
same,Activity,[10],14
same,Activity,[11],8
same,Activity,[34],3
same,Activity,[12],3
same,Activity,[13],11
same,Activity,[14],18
OCCOCCN1CCN(C2=Nc3ccc(O)cc3Cc3ccccc32)CC1,% displacement of spiropiperidone,[4],25%
same,Activity,[6],21
same,Activity,[7],17
same,Activity,[8],2
same,Activity,[9],24
same,Activity,[10],17
same,Activity,[11],10
same,Activity,[12],1
same,Activity,[13],1
same,Activity,[14],3
